How the values were obtained:
[1] = tested on: CAKI-1; experiment: Lethal concentration required to kill 50% Caki-1 cells of the human renal carcinoma with non-mutant wt p53; assay type: functional; conditions: read-out: LC50 (the source's name)
In short: (§1)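 Cells (Caki-1 renal carcinoma with wild-type p53 as negative control; C33A cervical and Ramos RA1 lymphocyte lines with mutant p53) plated sub-confluent at 1 × 10⁵ cells/mL in RPMI with 10% FBS. Compounds added at 0.001–100 for 72 h, with a positive control and a vehicle negative control. LC50 is the concentration killing 50% of cells.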

[2] = Lethal concentration required to kill 50% Ramos RA1 cells of the human lymphocyte with a mutation at Asp 254; assay type: functional; conditions: read-out: LC50 (the source's name); in short: as §1
[3] = tested on: CAKI-1; experiment: Fold selectivity expressed as ratio of LC50 for Caki cells with non-mutant p53 to LC50 for Ramos RA1 cells with a mutation at Asp 254; assay type: functional, Homo sapiens
In short: (§2)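 Selectivity is the fold ratio of the Caki-1 (wild-type p53) LC50 to the mutant-p53 line LC50 (C33A or Ramos RA1). LC50s come from the 72 h anti-proliferation assay in RPMI/10% FBS, 0.001–100 range. Values are means of three experiments.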

[4] = tested on: CAKI-1; experiment: Fold selectivity expressed as ratio of LC50 for Caki cells with non-mutant p53 to LC50 for C33A cells with a mutation at Cys 273; assay type: functional, Homo sapiens; in short: as §2

Row | Compound | CC50 [1] [µM] | CC50 [2] [µM] | Fold selectivity [3] | Fold selectivity [4]
1 | C=C1C2=NS(=O)(=O)CC23CCC1C3(C)C (stereo not drawn) | 15.9 | 2.1 | 7.57 | 6.36
2 | C=C1C(=O)C2CCC1(C)C2(C)C (stereo not drawn) | 609 | 609 | 1 | 1
3 | C=C1Cc2cc(OC)ccc2C1=O | 30.5 | 3.2 | 9.53 | 1.45
4 | C=C1C(=O)C2(C(=O)Nc3ccc(OC)cc3)CCC1C2(C)C (stereo not drawn) | 108 | 14.3 | 7.55 | 7.11
5 | C=C1C(=O)C2(C(=O)O)CCC1C2(C)C (stereo not drawn) | 515 | 353 | 1.46 | 1.15
6 | C=C1C(=O)C2(CS(=O)(=O)NCc3ccc(OC)cc3)CCC1C2(C)C (stereo not drawn) | 190 | 69.9 | 2.72 | 1.93
7 | O=C1C2CCN(CC2)C1(CO)CO | 162 | 17.2 | 9.42 | 6.4
8 | COc1ccc(/C=C/c2nc(NCCCN(C)C)c3ccccc3n2)cc1 | 9.3 | 14.3 | 0.65 | 0.69
9 | C=C1CCc2cc(OC)c(OC)cc2C1=O | 15.9 | 4.9 | 3.24 | 0.7
10 | C=C1C(=O)C2(C(=O)NCc3ccc(OC)cc3)CCC1C2(C)C (stereo not drawn) | 120 | 15.9 | 7.55 | 7.31
11 | C=C1C(=O)C2(CS(=O)(=O)NCC(C)C)CCC1C2(C)C (stereo not drawn) | 334 | 157 | 2.13 | 1.95
12 | C=C1C(=O)C2(CS(=O)(=O)Nc3ccc(OC)cc3)CCC1C2(C)C (stereo not drawn) | 114 | 12.7 | 8.98 | 8.51
13 | C=C1CC2CCC1C2 (stereo not drawn) | > 924 | > 924 |  | 
14 | C=C1CCc2ccccc2C1=O | 30.6 | 12.9 | 2.37 | 1.1
15 | C=C1CCc2cc(OC)ccc2C1=O | 16.2 | 1.8 | 9 | 0.65
16 | C=C1C(=O)[C@@]2(C)CC[C@H]1C2(C)C | 609 | 609 | 1 | 3.29
17 | O=C1CC2CCC1C2 (stereo not drawn) | > 618 | > 618 |  | 
18 | C=C1C(=O)C2CC1C1CCCC21 (stereo not drawn) | 271 | 35 | 7.74 | 10.15
19 | C=C1C(=O)C2(C(=O)OC)CCC1C2(C)C (stereo not drawn) | 36 | 26.4 | 1.36 | 1.54
20 | C=C1C2CCC(C2)C1O (stereo not drawn) | 805 | 805 | 1 | 3.9
21 | C=C1C(=O)C2CCC1C2 (stereo not drawn) | 109 | 8.28 | 13.16 | 29.7
22 | C=C1C(=O)C2(C(=O)NCC(C)C)CCC1C2(C)C (stereo not drawn) | 171 | 21.5 | 7.95 | 8.07
23 | CC(C)=C1CC[C@H](C)CC1=O | 657 | 509 | 1.29 | 1.83
24 | C=C1/C(=N/O)C2CCC1C2 (stereo not drawn) | > 728 |  |  | 
25 | C=C1CCOC1=O [TULIPALINE A] | 55.4 | 39.3 | 1.41 | 1.13

Source: ChEMBL document CHEMBL1138632, “Identification and structure-activity relationship studies of 3-methylene-2-norbornanone as potent anti-proliferative agents presumably working through p53 mediated apoptosis” (2004)
